Measurements taken from ChEMBL document CHEMBL1811892, “Synthesis and biological evaluation of loxoprofen derivatives” (Bioorg Med Chem, 2011).
Activity calls are given as the source filed them. No cut-off for these calls is given here.

Tests used:
[1] = target: Prostaglandin G/H synthase 1 (Homo sapiens, UniProt P23219); test: Inhibition of human whole blood COX-1 assessed as production of TXB2 after 24 hrs by EIA
[2] = target: T1, Prostaglandin G/H synthase 2 (Homo sapiens, UniProt P35354); test: Inhibition of human whole blood COX-2 assessed as production of PGE2 after 24 hrs by EIA
T1 sequence (P35354 whole entry): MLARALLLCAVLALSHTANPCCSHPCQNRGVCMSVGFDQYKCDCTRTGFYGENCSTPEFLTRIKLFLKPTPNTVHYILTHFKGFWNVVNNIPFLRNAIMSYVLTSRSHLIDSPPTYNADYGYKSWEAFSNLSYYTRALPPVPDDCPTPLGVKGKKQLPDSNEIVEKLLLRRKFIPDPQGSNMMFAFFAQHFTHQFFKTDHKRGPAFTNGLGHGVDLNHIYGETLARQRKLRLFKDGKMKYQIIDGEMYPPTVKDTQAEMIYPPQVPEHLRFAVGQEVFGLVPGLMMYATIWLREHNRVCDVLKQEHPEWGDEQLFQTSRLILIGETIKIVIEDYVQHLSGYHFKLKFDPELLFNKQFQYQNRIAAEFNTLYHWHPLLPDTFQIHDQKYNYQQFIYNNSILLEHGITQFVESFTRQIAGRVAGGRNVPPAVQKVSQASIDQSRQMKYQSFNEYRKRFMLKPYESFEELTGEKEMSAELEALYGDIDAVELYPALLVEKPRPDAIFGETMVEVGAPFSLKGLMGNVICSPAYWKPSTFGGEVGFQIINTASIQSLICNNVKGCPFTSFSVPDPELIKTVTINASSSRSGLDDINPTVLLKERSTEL

[3] = Membrane permeabilization activity assessed as release of calcein from liposomes after 10 mins by fluorescence assay; format: physicochemical; conditions: calcein-loaded liposomes, probe calcein
How it was run: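 Egg PC liposomes made by reversed-phase evaporation with 100 mM calcein (pH 7.4), washed free of untrapped dye in 10 mM phosphate buffer pH 6.8 with 150 mM NaCl. Diluted liposomes incubated with compound for 10 min at 30 °C; water as control. Calcein release read by fluorescence, excitation 490 nm, emission 520 nm.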

[4] = tested on: Rattus norvegicus; test: Ulcerogenicity in fasted Wistar rat assessed as damage in gastric mucosa at 50 to 67 mg/kg, po measured after 8 hrs; format: toxicity, organism-based; parameters: dose 50-67 mg/kg, route oral; conditions: in vivo
How it was run: (§1)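 Male Wistar rats (6 weeks, 180–200 g) fasted 18 h before oral NSAID dosing. Stomachs removed 8 h later. A blinded observer measured the area of each mucosal lesion in mm²; areas were summed into a gastric lesion index.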

[5] = tested on: Rattus norvegicus; test: Reduction in PGE2 levels in fasted Wistar rat stomach at 50 to 67 mg/kg, po measured after 8 hrs; format: functional, organism-based
How it was run: (§2)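 Male Wistar rats (6 weeks, 180–200 g) fasted 18 h, then dosed orally with NSAIDs. Killed 8 h later and stomachs removed. Gastric PGE2 measured by EIA.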

[6] = tested on: Rattus norvegicus; test: Antiinflammatory activity in Wistar rat assessed as inhibition of carrageenan-induced foot-pad edema at 13 mg/kg, po administered 1 hr before carrageenan challenge measured after 3 to 6 hrs by plethysmometer; format: functional, organism-based; parameters: dose 13 mg/kg
How it was run: (§3)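 Male Wistar rats (6 weeks, 180–200 g) given NSAIDs orally; 1 h later 100 μL of 1% carrageenan injected intradermally into the left hindpaw.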

[7] = tested on: Rattus norvegicus; test: Inhibition of PGE2 production in carrageenan-induced Wistar rat foot-pad at 13 mg/kg, po administered 1 hr before carrageenan challenge by EIA; format: functional, organism-based; parameters: dose 13 mg/kg
[8] = tested on: Rattus norvegicus; test: Ulcerogenicity in fasted Wistar rat assessed as damage in gastric mucosa at 40 to 50 mg/kg, po measured after 8 hrs; format: toxicity, organism-based; parameters: dose 40-50 mg/kg, route oral; conditions: in vivo; how it was run: as §1
[9] = tested on: Rattus norvegicus; test: Reduction in PGE2 levels in fasted Wistar rat stomach at 40 to 50 mg/kg, po measured after 8 hrs; format: functional, organism-based; how it was run: as §2
[10] = tested on: Rattus norvegicus; test: Antiinflammatory activity in Wistar rat assessed as inhibition of carrageenan-induced foot-pad edema at 10 mg/kg, po administered 1 hr before carrageenan challenge measured after 3 to 6 hrs by plethysmometer; format: functional, organism-based; parameters: dose 10 mg/kg; how it was run: as §3
[11] = tested on: Rattus norvegicus; test: Inhibition of PGE2 production in carrageenan-induced Wistar rat foot-pad at 10 mg/kg, po administered 1 hr before carrageenan challenge by EIA; format: functional, organism-based; parameters: dose 10 mg/kg

Chain of Prostaglandin G/H synthase 1 (P23219 whole entry): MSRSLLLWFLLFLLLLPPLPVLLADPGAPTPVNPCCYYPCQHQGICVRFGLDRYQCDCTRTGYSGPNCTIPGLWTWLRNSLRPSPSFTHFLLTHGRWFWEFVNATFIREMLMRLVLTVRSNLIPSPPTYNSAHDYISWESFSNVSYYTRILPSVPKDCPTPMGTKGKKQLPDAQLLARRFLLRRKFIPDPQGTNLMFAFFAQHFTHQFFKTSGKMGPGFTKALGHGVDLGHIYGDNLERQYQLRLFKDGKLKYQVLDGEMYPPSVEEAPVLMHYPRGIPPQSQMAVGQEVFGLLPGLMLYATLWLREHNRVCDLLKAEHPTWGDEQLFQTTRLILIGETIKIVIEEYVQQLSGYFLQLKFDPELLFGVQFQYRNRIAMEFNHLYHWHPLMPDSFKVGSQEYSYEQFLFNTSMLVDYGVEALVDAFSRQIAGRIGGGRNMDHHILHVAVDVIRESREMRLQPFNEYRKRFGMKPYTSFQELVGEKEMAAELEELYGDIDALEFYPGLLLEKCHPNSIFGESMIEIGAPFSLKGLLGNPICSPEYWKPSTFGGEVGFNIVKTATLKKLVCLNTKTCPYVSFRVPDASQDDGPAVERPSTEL

SMILES	IC50 [1]	IC50 [2]	EC50 at 10 min [3]	further results
CSc1ccc(-c2cc(C(C)C(=O)O)ccc2CC2CCCC2=O)cc1 (stereo not drawn)	758 µM	> 1000 µM	< 10000 µM	–
COc1ccc(-c2cc(CC3CCCC3=O)ccc2C(C)C(=O)O)cc1 (stereo not drawn)	74 µM	430 µM	< 100000 µM	–
CC(C(=O)[O-])c1ccc(CC2CCCC2=O)cc1-c1ccc(O)cc1.[Na+] (stereo not drawn)	326 µM	11 µM	25000 µM	Activity [4]: Non-toxic; inhibition [5]: Active; Activity [6]: Active; inhibition [7]: Active
CC(C(=O)O)c1ccc(C[C@H]2CCC[C@H]2O)cc1-c1ccc(O)cc1 (mixture of isomers)	47 µM	17 µM	–	–
CC(C(=O)O)c1ccc(CC2CCCC2=O)cc1-c1ccc(C(=O)O)cc1 (stereo not drawn)	> 1000 µM	76 µM	< 10000 µM	–
CC(C(=O)O)c1ccc(C[C@H]2CCC[C@@H]2O)cc1-c1ccc(O)cc1 (mixture of isomers)	650 µM	20 µM	–	–
CC(C(=O)O)c1ccc(CC2CCCC2=O)cc1-c1ccc(F)cc1 (stereo not drawn)	174 µM	36 µM	20000 µM	–
CC(C(=O)O)c1ccc(CC2CCCC2=O)cc1[N+](=O)[O-] (stereo not drawn)	93 µM	49 µM	–	–
CC(C(=O)O)c1ccc(CC2CCCC2=O)c(-c2ccc(C(=O)O)cc2)c1 (stereo not drawn)	> 1000 µM	> 1000 µM	–	–
CSc1ccc(-c2cc(CC3CCCC3=O)ccc2C(C)C(=O)O)cc1 (stereo not drawn)	575 µM	150 µM	< 100000 µM	–
CC(C(=O)O)c1ccc(CC2CCCC2=O)cc1-c1ccccc1 (stereo not drawn)	310 µM	70 µM	< 100000 µM	–
Cc1ccc(-c2cc(C(F)(F)F)nn2-c2ccc(S(N)(=O)=O)cc2)cc1 [CELECOXIB]	–	–	90 µM	–
CC(C(=O)[O-])c1ccc(CC2CCCC2=O)cc1.[Na+] (stereo not drawn) [LOXOPROFEN SODIUM]	–	–	–	Activity [8]: Dose-dependent effect; inhibition [9]: Active; Activity [10]: Active; inhibition [11]: Active
CC(C(=O)O)c1ccc(CC2CCCC2=O)cc1-c1ccc(OC(F)(F)F)cc1 (stereo not drawn)	515 µM	> 1000 µM	6000 µM	–
CC(C(=O)O)c1ccc(CC2CCCC2=O)c(-c2ccc(OC(F)(F)F)cc2)c1 (stereo not drawn)	460 µM	72 µM	< 10000 µM	–
Cc1ccc(-c2cc(CC3CCCC3=O)ccc2C(C)C(=O)O)cc1 (stereo not drawn)	470 µM	540 µM	< 100000 µM	–

Continued, in another order:

IC50 [1]	IC50 [2]	EC50 at 10 min [3]	SMILES	further results
49 µM	23 µM	< 100000 µM	CC(C(=O)O)c1ccc(CC2CCCC2=O)c(Br)c1 (stereo not drawn)	–
270 µM	540 µM	–	CC(C(=O)O)c1ccc(CC2CCCC2=O)cc1I (stereo not drawn)	–
174 µM	36 µM	< 100000 µM	CC(C(=O)O)c1ccc(CC2CCCC2=O)c(-c2ccc(F)cc2)c1 (stereo not drawn)	–
54 µM	290 µM	< 100000 µM	CC(C(=O)O)c1ccc(CC2CCCC2=O)c(-c2ccccc2)c1 (stereo not drawn)	–
800 µM	> 1000 µM	< 100000 µM	COc1ccc(-c2cc(C(C)C(=O)O)ccc2CC2CCCC2=O)cc1 (stereo not drawn)	–
> 1000 µM	–	–	CC(C(=O)O)c1ccc(CC2CCCC2=O)c(-c2ccc(O)cc2)c1 (stereo not drawn)	–
56 µM	420 µM	< 100000 µM	Cc1ccc(-c2cc(C(C)C(=O)O)ccc2CC2CCCC2=O)cc1 (stereo not drawn)	–
4 µM	2 µM	100000 µM	CC(C(=O)O)c1ccc(CC2CCCC2=O)cc1Cl (stereo not drawn)	–
